Reference: ChEMBL document CHEMBL2093137, “WHO-TDR NTD Screening”
In brackets after ≈: the same amount, converted by molar mass.

Experiments:
Onchocerca lienalis = assay: WHO-TDR: Onchocerciasis; assay type: functional; parameters: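 at 12.5 µM on microfilariae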
Method in brief: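 Percent inhibition and IC50 describe activity against microfilariae of Onchocerca ochengi or Onchocerca lienalis, used as animal-pathogen substitutes for the human parasite. The compounds tested made up a 10,000-member diverse library from Life Chemicals.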

Trypanosoma cruzi = assay: WHO-TDR: Chagas disease; assay type: functional, organism-based, Homo sapiens; conditions: MRC5
Method in brief: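 Each IC50 reflects antiparasitic potency against intracellular amastigotes of Trypanosoma cruzi Tulahuen CL2 beta-galactosidase strain. These were cultured in MRC-5SV2 human lung fibroblasts and exposed to a 10,000-compound diverse Life Chemicals library screened according to published standard procedures with a reference drug as positive control.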

[1] = WHO-TDR: Cytotoxicity; assay type: toxicity, cell-based; conditions: human, MRC5 cells
Schistosoma mansoni = assay: WHO-TDR: Schistosomiasis; assay type: functional; parameters: concentration or dose not given beside the values
Method in brief: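 Percent inhibition and IC50 describe activity against whole Schistosoma mansoni worms of the Puerto Rican strain, tested as larvae and/or adults. The compounds screened were a diverse set of 10,000 from Life Chemicals, filtered for drug-likeness and reactive groups. Testing followed previously published standard procedures, with a reference drug as positive control.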

Leishmania infantum = assay: WHO-TDR: Leishmaniasis; assay type: functional, organism-based, Mus musculus; conditions: Macrophage
Method in brief: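 Values are IC50 figures for antiparasitic potency. They come from a whole-organism screen of a 10,000-compound diverse Life Chemicals library against Leishmania infantum MHOM/MA(BE)/67 amastigotes inside murine peritoneal macrophage host cells.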

[2] = tested on: Trypanosoma brucei brucei; assay: WHO-TDR: Human African Trypanosomiasis (HAT); assay type: functional, organism-based; conditions: Squib-427
Method in brief: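 Values are IC50 figures for antiparasitic potency. They come from a whole-organism screen of 10,000 diverse Life Chemicals compounds against bloodstream-form Trypanosoma brucei (Squib 427 strain).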

Plasmodium falciparum K1 = assay: WHO-TDR: Malaria; assay type: functional, organism-based, Homo sapiens; conditions: Erythrocyte
Method in brief: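 Values are IC50 figures for antiplasmodial potency. They come from a whole-organism screen of 10,000 diverse Life Chemicals compounds against Plasmodium falciparum K1 growing inside human red blood cells, run by previously published standard procedures.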

Structure (SMILES) | % Inhibition (Onchocerca lienalis) [%] | IC50 (Trypanosoma cruzi) [µg/mL] | IC50 [1] [µg/mL] | % Inhibition (Schistosoma mansoni) [%] | IC50 (Leishmania infantum) [µg/mL] | IC50 [2] [µg/mL] | IC50 (Plasmodium falciparum K1) [µg/mL]
C#CCn1/c(=N/C(=O)CN2C(=O)c3ccccc3C2=O)sc2c3ccccc3ccc21 | 13.3 | > 11.4 | > 11.4 | 0 | 0.413 (≈ 0.971 µM) | > 11.4 | > 11.4
CN(C)CCN(C(=O)CCSc1ccccc1)c1nc2c(Cl)cccc2s1 | 0 | 4.15 (≈ 9.88 µM) | > 13.7 | 75 | > 13.7 | 4.33 (≈ 10.3 µM) | 3.39 (≈ 8.08 µM)
CN(C)CCCN(C(=O)CCOc1ccccc1)c1nc2cc3c(cc2s1)OCO3 | 0 | 0.433 (≈ 1.01 µM) | 3.34 (≈ 7.81 µM) | 75 | 0.451 (≈ 1.05 µM) | 4.51 (≈ 10.5 µM) | 1.72 (≈ 4.01 µM)
CCOC(=O)c1c(NC(=O)C2COc3ccccc3O2)sc2c1CC(C)(C)NC2(C)C (stereo not drawn) | 0 | 4.1 (≈ 9.22 µM) | 5.73 (≈ 12.9 µM) | 91.7 | 4.22 (≈ 9.49 µM) | 0.396 (≈ 0.891 µM) | 4.01 (≈ 9.02 µM)
CCN(CC)c1cc(C)nc(Nc2ccc(NC(=O)c3ccc(Br)o3)cc2)n1 | -1 | 0.344 (≈ 0.774 µM) | 2.91 (≈ 6.54 µM) | 66.7 | 4.31 (≈ 9.71 µM) | 0.942 (≈ 2.12 µM) | 0.638 (≈ 1.44 µM)
O=C(CSc1nc2ccccc2nc1O)Nc1ccccc1C(=O)c1ccccc1 | 26.7 | > 12.5 | > 12.5 | 0 | 1.97 (≈ 4.75 µM) | > 12.5 | > 12.5
CCNc1cc(C)nc(Nc2ccc(NC(=O)CC3CCCC3)cc2)n1 | -1 | 0.299 (≈ 0.846 µM) | 3.23 (≈ 9.13 µM) | 66.7 | 3.43 (≈ 9.71 µM) | 3.39 (≈ 9.6 µM) | 2.4 (≈ 6.79 µM)
CCN(CC)CCSc1ccc(-c2sc(-c3ccc(F)cc3)nc2C)nn1 | 6.7 | 3.25 (≈ 8.09 µM) | > 12.1 | 0 | 3.82 (≈ 9.49 µM) | 0.314 (≈ 0.78 µM) | 0.5 (≈ 1.24 µM)
NC(=O)c1ccc(NC(=O)c2c[nH]c(=O)n(-c3ccc(F)cc3)c2=O)cc1 | 0 | > 11 | > 11 | 0 | 0.358 (≈ 0.971 µM) | > 11 | > 11
CCNc1cc(C)nc(Nc2ccc(NS(=O)(=O)c3ccc4nc(C)sc4c3)cc2)n1 | 33.4 | 0.404 (≈ 0.889 µM) | 0.543 (≈ 1.19 µM) | 58.3 | > 13.6 | 4.31 (≈ 9.49 µM) | 1.18 (≈ 2.6 µM)
COc1ccc(-c2nnc(NC(=O)c3cccc(C(F)(F)F)c3)o2)cc1 | 0 | 0.844 (≈ 2.32 µM) | 10.1 (≈ 27.9 µM) | 0 | > 10.9 | > 10.9 | > 10.9
Cc1onc(-c2ccccc2Cl)c1C(=O)Nc1nnc(SCC(=O)Nc2ccc3c(c2)OCO3)s1 | 13.3 | 3.2 (≈ 6.05 µM) | 2.1 (≈ 3.96 µM) | 0 | 0.791 (≈ 1.49 µM) | 0.483 (≈ 0.911 µM) | 1.16 (≈ 2.2 µM)
Cc1cccc2sc(N(CCCN(C)C)C(=O)c3ccccc3Br)nc12 | 0 | 4.76 (≈ 11 µM) | 3.97 (≈ 9.18 µM) | 33.3 | 4.55 (≈ 10.5 µM) | 0.45 (≈ 1.04 µM) | 0.653 (≈ 1.51 µM)
CC(C)c1ccc2nc(NC(=O)c3ccc(C#N)cc3)sc2c1 | 0 | > 7 | > 7 | 0 | > 7 | 0.312 (≈ 0.971 µM) | > 7
CCOC(=O)c1c(NC(=O)Cn2c(-n3nc(C)cc3C)nc(CC)cc2=O)sc2c1CCC2 | 0 | 0.749 (≈ 1.6 µM) | > 14.1 | 0 | 4.56 (≈ 9.71 µM) | > 14.1 | 4.68 (≈ 9.97 µM)
CCN(CC)c1ccc(NC(=O)Cc2csc(NC(=O)c3cc(OC)cc(OC)c3)n2)c(C)c1 | 20 | 1 (≈ 2.08 µM) | > 14.5 | 0 | 4.69 (≈ 9.71 µM) | 0.493 (≈ 1.02 µM) | 4.28 (≈ 8.87 µM)
CCOc1ccc2nc(N(CCN(C)C)C(=O)c3cc4ccccc4cc3OC)sc2c1 | 0 | 0.425 (≈ 0.945 µM) | 4.28 (≈ 9.53 µM) | 0 | 4.72 (≈ 10.5 µM) | 0.35 (≈ 0.779 µM) | 1.82 (≈ 4.04 µM)

Structure (SMILES) | % Inhibition (Onchocerca lienalis) [%] | IC50 (Trypanosoma cruzi) [µg/mL] | IC50 [1] [µg/mL] | % Inhibition (Schistosoma mansoni) [%] | IC50 (Leishmania infantum) [µg/mL] | IC50 [2] [µg/mL] | IC50 (Plasmodium falciparum K1) [µg/mL]
O=C(CSc1ccc2nnc(-c3ccncc3)n2n1)c1ccc(Cl)cc1 | 0 | 0.425 (≈ 1.11 µM) | 4.28 (≈ 11.2 µM) | 0 | 4.72 (≈ 12.4 µM) | 0.35 (≈ 0.917 µM) | 1.82 (≈ 4.75 µM)
COC(=O)c1ccc(NC(=O)CSc2nnc(NC(=O)c3cc(Cl)ccc3OC)s2)cc1 | 0 | 4.49 (≈ 9.11 µM) | 4.1 (≈ 8.31 µM) | 16.7 | 4.24 (≈ 8.61 µM) | 0.435 (≈ 0.882 µM) | 0.324 (≈ 0.657 µM)
COc1ccc(CCNC(=O)CSc2nnc(NC(=O)c3cc(Cl)ccc3Cl)s2)cc1OC | 13.3 | 0.239 (≈ 0.452 µM) | 0.526 (≈ 0.997 µM) | 8.3 | 4.54 (≈ 8.61 µM) | 0.352 (≈ 0.668 µM) | 0.398 (≈ 0.755 µM)
O=C(CSc1nnc(NC(=O)COc2ccc(Cl)cc2)s1)NCC1CCCO1 (stereo not drawn) | 13.3 | 0.416 (≈ 0.939 µM) | 3.54 (≈ 7.99 µM) | 0 | 0.466 (≈ 1.05 µM) | 2 (≈ 4.52 µM) | 3.42 (≈ 7.71 µM)
CN(CC1CCCO1)S(=O)(=O)c1ccc(C(=O)Nc2nc3cc4c(cc3s2)OCCO4)cc1 (stereo not drawn) | 20 | 5.16 (≈ 10.5 µM) | > 9.82 | 100 | > 9.82 | 3.69 (≈ 7.54 µM) | 4.26 (≈ 8.71 µM)
CN(C)CCCN(C(=O)c1ccc(Br)s1)c1nc2cc3c(cc2s1)OCCO3 | 6.7 | 0.933 (≈ 1.93 µM) | 3.06 (≈ 6.35 µM) | 0 | 5.04 (≈ 10.4 µM) | 5.04 (≈ 10.4 µM) | 2.42 (≈ 5.02 µM)
O=C(CSc1nnc(NC(=O)COc2ccc(Cl)cc2)s1)NCc1ccco1 | 6.7 | 0.408 (≈ 0.93 µM) | 0.462 (≈ 1.05 µM) | 0 | 0.467 (≈ 1.06 µM) | 0.428 (≈ 0.975 µM) | 1.44 (≈ 3.28 µM)
COc1ccc(S(=O)(=O)NCC(c2cccnc2)N2CCN(Cc3ccccc3)CC2)cc1C (stereo not drawn) | 0 | 0.835 (≈ 1.74 µM) | > 14.4 | 0 | 7.47 (≈ 15.5 µM) | 5.04 (≈ 10.5 µM) | 1.81 (≈ 3.78 µM)
O=C(Nc1ccc(-c2cn3c(n2)SCC3)cc1)C1CCCC1 | 0 | > 9.4 | > 9.4 | 0 | 0.304 (≈ 0.97 µM) | > 9.4 | 9.4 (≈ 30 µM)
CCN(CC)c1cc(C)nc(Nc2ccc(NC(=O)c3cc4ccccc4oc3=O)cc2)n1 | 6.7 | > 13.3 | > 13.3 | 50 | > 13.3 | > 13.3 | 0.412 (≈ 0.929 µM)
CCN(CC)c1cc(C)nc(Nc2ccc(NS(=O)(=O)c3ccc(C)cc3C)cc2)n1 | -1 | 0.324 (≈ 0.737 µM) | 1.51 (≈ 3.43 µM) | 100 | 4.27 (≈ 9.71 µM) | 0.429 (≈ 0.976 µM) | 0.357 (≈ 0.812 µM)
COc1ccccc1N1CCN(C(CNS(=O)(=O)c2c(C)cc(C)cc2C)c2cccnc2)CC1 (stereo not drawn) | 86.7 | 0.929 (≈ 1.88 µM) | > 14.8 | 0 | > 14.8 | 4.8 (≈ 9.71 µM) | 0.78 (≈ 1.58 µM)
CCOC(=O)N1CCc2c(sc(NC(=O)C3COc4ccccc4O3)c2C(N)=O)C1 (stereo not drawn) | 13.3 | > 12.9 | > 12.9 | 66 | > 12.9 | > 12.9 | > 12.9
CN(C)CCN(C(=O)c1cccc(N2C(=O)CCC2=O)c1)c1nc2ccc(Br)cc2s1 | 0 | 4.94 (≈ 9.85 µM) | > 16.1 | 33.3 | 5.1 (≈ 10.2 µM) | 0.356 (≈ 0.71 µM) | 1.45 (≈ 2.9 µM)
Cc1csc(NC(=O)CSc2nnc(NC(=O)c3ccco3)s2)n1 | 0 | 5.1 (≈ 13.4 µM) | 5.73 (≈ 15 µM) | 0 | 4.74 (≈ 12.4 µM) | 4.74 (≈ 12.4 µM) | 1.14 (≈ 3 µM)
O=C(CSc1nnc(NC(=O)c2cccs2)s1)NCc1ccccc1Cl | 13.3 | 4.32 (≈ 10.2 µM) | 4.21 (≈ 9.91 µM) | 16.7 | 5.12 (≈ 12 µM) | 0.383 (≈ 0.902 µM) | 1.2 (≈ 2.82 µM)
CCOC(=O)Cn1/c(=N/C(=O)c2ccc(N3C(=O)CCC3=O)cc2)sc2c(C)cc(C)cc21 | 13.3 | > 9.4 | > 9.4 | 0 | 0.304 (≈ 0.654 µM) | > 9.4 | 9.4 (≈ 20.2 µM)
